# Calls of active or inactive are those of the source. The calls are words filed in the database; no cut-off is given here.
# Experiments:
# HeLa [1] = assay: Induction of apoptosis in human HeLa cells assessed as apoptotic cells at 35 nM after 10 hrs by annexin V-FITC/propidium iodide staining-based FACS analysis; format: functional
# Procedure, shortened: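 HeLa cells were exposed to 35 nM for 10 or 24 h, stained with annexin V and propidium iodide using a kit, and apoptotic cells were quantified by FACS. Nocodazole (700 nM) served as comparator.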
# MCF7 [2] = assay: Inhibition of microtubule (unknown origin) dynamics in GFP-tubulin transfected human MCF7 cells assessed as decrease in microtubule growth at 15 nM by confocal laser scanning microscopy relative to control; format: cell-based
# Procedure, shortened: (§1)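 EGFP-tubulin transfected MCF-7 cells were treated with vehicle or 15 nM, and individual microtubules were tracked by confocal laser scanning microscopy, 20 microtubules per condition. Life-history parameters were derived as previously described. Significance was tested by one-way ANOVA.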
# Homo sapiens [3] = species: Homo sapiens; assay: Inhibition of microtubule (unknown origin) GTPase activity using GTP as substrate assessed as reduction of inorganic phosphate release at 10 uM incubated for 10 mins prior to substrate addition measured after 10 mins by ammonium molybdate malachite green assay relative to control
# Procedure, shortened: (§2)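 GTP (1 mM) was added and the mixture polymerized at 37 °C for 10 min. Reactions were stopped with perchloric acid, and released phosphate was measured by ammonium molybdate–malachite green.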
# MCF7 [4] = assay: Inhibition of microtubule (unknown origin) dynamics in GFP-tubulin transfected human MCF7 cells assessed as decrease in microtubule dynamicity at 15 nM by confocal laser scanning microscopy relative to control; format: cell-based; procedure, shortened: as §1
# HeLa [5] = assay: Induction of apoptosis in human HeLa cells assessed as late apoptotic cells at 30 nM after 24 hrs by annexin V/propidium iodide staining-based FACS flow cytometry; format: functional, cell-based
# Procedure, shortened: (§3)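 HeLa cells were grown with vehicle (0.1% DMSO) or 7, 15 and 30 nM for 24 h and stained with an annexin V/propidium iodide kit. Stage was scored as annexin V-positive with weak PI (early/mid) or positive for both (late).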
# HeLa [6] = assay: Induction of interphase microtubule depolymerization in human HeLa cells at 30 nM after 24 hrs by Hoechst 33258 dye-based fluorescence microscopy; format: cell-based
# Homo sapiens [7] = species: Homo sapiens; assay: Inhibition of microtubule (unknown origin) GTPase activity using GTP as substrate assessed as reduction of inorganic phosphate release at 20 uM incubated for 10 mins prior to substrate addition measured after 10 mins by ammonium molybdate malachite green assay relative to control; procedure, shortened: as §2
# HeLa [8] = assay: Induction of apoptosis in human HeLa cells assessed as caspase-3 dependent PARP cleavage at 30 nM after 24 hrs by Western blot analysis; format: functional, cell-based
# Procedure, shortened: (§4)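 HeLa cells were treated with vehicle or 30 nM for 24 h and washed twice in PBS. Lysates were Western blotted with antibodies to JNK1, phospho-JNK, procaspase-3 and PARP.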
# HeLa [9] = assay: Induction of apoptosis in human HeLa cells assessed as early apoptotic cells at 7 to 15 nM after 24 hrs by annexin V/propidium iodide staining-based FACS flow cytometry; format: functional, cell-based; procedure, shortened: as §3
# MCF7 [10] = assay: Inhibition of microtubule (unknown origin) dynamics in GFP-tubulin transfected human MCF7 cells assessed as decrease in microtubule growth rate at 15 nM by confocal laser scanning microscopy relative to control; format: cell-based; procedure, shortened: as §1
# HeLa [11] = assay: Cytotoxicity against human HeLa cells after 24 to 48 hrs by trypan blue assay; format: functional, cell-based
# Procedure, shortened: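 Cells were seeded at 1 × 10^5 cells/mL, grown 24 h at 37 °C in 5% CO2, then given vehicle (0.1% DMSO) or 1–80 nM for a further 24 or 48 h. Attached plus floating cells were counted after trypan blue staining. Percent inhibition was plotted against concentration to give IC50. Average of three independent experiments.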
# HeLa [12] = assay: Induction of apoptosis in human HeLa cells assessed as mid apoptotic cells at 7 to 15 nM after 24 hrs by annexin V/propidium iodide staining-based FACS flow cytometry; format: functional, cell-based; procedure, shortened: as §3
# HeLa [13] = assay: Induction of mitotic microtubule depolymerization in human HeLa cells at 30 nM after 24 hrs by Hoechst 33258 dye-based fluorescence microscopy; format: cell-based
# MCF7 [14] = assay: Inhibition of microtubule (unknown origin) dynamics in GFP-tubulin transfected human MCF7 cells assessed as microtubule growth time at 15 nM by confocal laser scanning microscopy (reference value: 37 +/- 6 %); format: cell-based; set-up: scale not given: the % may be the effect or the level left
# Procedure, shortened: (§5)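 EGFP-tubulin-transfected MCF-7 cells grown in EMEM with 10% FBS at 37 °C in 5% CO2, exposed to 15 nM compound (DMSO vehicle) or vehicle. Individual microtubules were followed by time-lapse confocal laser scanning microscopy and life-history traces were recorded. Kinetic parameters were derived from these traces, 20 microtubules per condition. Significance was tested by one-way ANOVA.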
# HeLa [15] = assay: Induction of apoptosis in human HeLa cells assessed as activated JNK1 level at 30 nM after 24 hrs by Western blot analysis relative to control; format: functional, cell-based; procedure, shortened: as §4
# Tubulin (Capra hircus) = assay: Inhibition of goat brain microtubule GTPase activity using GTP as substrate assessed as reduction of inorganic phosphate release at 2 uM incubated for 10 mins prior to substrate addition measured after 10 mins by ammonium molybdate malachite green assay relative to control
# HeLa [16] = assay: Inhibition of microtubule-kinetochore attachment in human HeLa cells assessed as BubR1 accumulation at kinetochoric region at 15 to 45 nM after 24 hrs by Hoechst 33258 dye-based Hec1 staining assay; format: cell-based
# HeLa [17] = assay: Induction of apoptosis in human HeLa cells assessed as procaspase-3 activation at 30 nM after 24 hrs by Western blot analysis; format: functional, cell-based; procedure, shortened: as §4
# HeLa [18] = assay: Induction of mitotic microtubule depolymerization in human HeLa cells assessed as unorganized chromosomes at metaphase plate at 15 nM after 24 hrs by Hoechst 33258 dye-based fluorescence microscopy; format: cell-based
# HeLa [19] = assay: Inhibition of mitosis in human HeLa cells assessed as mitotic index ratio at 30 nM after 24 hrs by Hoechst 33258 DNA staining assay (reference value: 3.2); format: functional
# Procedure, shortened: (§6)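 HeLa cells were treated with vehicle or 7, 15 or 30 nM compound for 24 or 48 h. DNA was stained with Hoechst 33258, and mitotic cells were counted by fluorescence microscopy to give the mitotic index, compared against vehicle-treated cells.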
# Homo sapiens [20] = species: Homo sapiens; assay: Inhibition of microtubule (unknown origin) assembly at 1 to 10 uM incubated for 15 mins prior to GTP addition measured for 30 mins by 90 degree light scattering-based fluorescence spectrophotometric method
# Procedure, shortened: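 MAP-rich tubulin (1 mg/mL) was preincubated with 1, 3, 5 or 10 μM in PEM buffer (25 mM Pipes pH 6.8, 3 mM MgCl2, 1 mM EGTA) for 15 min on ice. GTP (1 mM) was then added and assembly monitored by 90° light scattering at 400 nm for 30 min at 37 °C.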
# MCF7 [21] = assay: Inhibition of microtubule (unknown origin) dynamics in GFP-tubulin transfected human MCF7 cells assessed as microtubule shortening rate at 15 nM by confocal laser scanning microscopy (reference value: 16.4 +/- 5 um/min); format: cell-based; procedure, shortened: as §5
# HeLa [22] = assay: Inhibition of mitosis in human HeLa cells assessed as mitotic index ratio at 15 nM after 48 hrs by Hoechst 33258 DNA staining assay (reference value: 3); format: functional; procedure, shortened: as §6
# HeLa [23] = assay: Induction of mitotic microtubule depolymerization in human HeLa cells at 7 nM after 24 hrs by Hoechst 33258 dye-based fluorescence microscopy relative to control; format: cell-based
compound,measurement,setting,value
CC[C@H](C)[C@@H]([C@@H](CC(=O)NC[C@H]1O[C@H](C(=O)NCCc2ccccc2)[C@@H](OC)[C@@H]1OC)OC)N(C)C(=O)[C@@H](NC(=O)[C@@H](NC)C(C)C)C(C)C,Activity,HeLa [1],22.4%
same,inhibition,MCF7 [2],31%
same,inhibition,Homo sapiens [3],50%
same,inhibition,MCF7 [4],50%
same,Activity,HeLa [5],Active
same,Activity,HeLa [6],Active
same,inhibition,Homo sapiens [7],54%
same,Activity,HeLa [8],Active
same,Activity,HeLa [9],Active
same,inhibition,MCF7 [10],27%
same,IC50,HeLa [11],6.8 nM
same,Activity,HeLa [12],Active
same,Activity,HeLa [13],Active
same,Activity,MCF7 [14],21%
same,Activity,HeLa [15],Active
same,inhibition,Tubulin (Capra hircus),17%
same,Activity,HeLa [16],Active
same,Activity,HeLa [17],Active
same,Activity,HeLa [18],Active
same,Ratio,HeLa [19],12
same,inhibition,Homo sapiens [20],Active
same,Activity,MCF7 [21],12 um/min
same,Ratio,HeLa [22],11
same,Activity,HeLa [23],inactive

# Reference: ChEMBL document CHEMBL2331364, “A synthetic dolastatin 10 analogue suppresses microtubule dynamics, inhibits cell proliferation, and induces apoptotic cell death” (J Med Chem, 2013)
